Each structure is given as a SMILES string. Active and inactive are the calls of the source.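 Rule for the calls, unless noted: active = a full or partial loss of lipid-probe fluorescence in the fish gall bladder, intestine or both, judged by eye; inactive = no fluorescence loss, or compound toxic to the fish.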

By inhibition is commonly meant the change of the read-out against control, counted positive when it falls.

A short description of test [1]: inhibitors of TNFa-induced NFkB p65 translocation, primary screen, imaging, HUVEC, MLSMR starter and 10KST1 sets (AID 438;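 active = inhibition above 20% together with a positive visual image hit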;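 note: compound added about 3h40 before a 20 min TNFalpha stimulation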;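 for inhibition: signal is the nuclear over cytoplasmic p65 intensity ratio per well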). Particulars: HUVEC TNFa-induced p65 nuclear translocation; cell count: measured here: nuclei count (cytotoxicity indicator), at 2.08 µM; inhibition: at 2 µM, stronger effect = higher value, 0% TNFa-plus-vehicle, 100% no-TNFa wells.
Test [2] can be described thus: endothelial E-selectin expression blockers – imaging, HUVEC, immunofluorescence, MLSMR starter and 10KST1 sets, primary screen (AID 487;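 active = visually confirmed hit in the image check and inhibition above 20%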;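 for inhibition: signal is fraction of cell area covered by stained E-selectin grains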;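 for nuclei count: 100% = median nuclei count of all wells on the same plate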). The note with it: HUVEC TNFalpha-induced E-selectin immunofluorescence imaging, at 2 µM; inhibition: stronger effect = higher value; nuclei count: measured here: cell number, toxicity.
Test [3] can be described thus: Primary imaging screen for DUSP6 inhibitors that restore phospho-Erk in transfected HeLa cells, chemical complementation (AID 609;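 active = compounds giving at least 50% inhibition in the cell-based MKP-3 phosphatase rescue imaging test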;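 for inhibition: phospho-Erk level distribution per well compared with pooled transfected vehicle control wells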). Particulars: HeLa MKP-3 transfected, phospho-Erk imaging KS statistic, at 10 µM, cells stimulated with TPA for 15 min.
The target in test [4] is Dual specificity protein phosphatase 6 (Homo sapiens) (UniProt Q16828). The test is described as above. Particulars: HeLa MKP-3 transfected, phospho-Erk imaging KS statistic; at 10 µM; stronger effect = higher value; cells stimulated with TPA for 15 min.
Chain of Dual specificity protein phosphatase 6 (Homo sapiens) (Q16828 whole entry, looked up): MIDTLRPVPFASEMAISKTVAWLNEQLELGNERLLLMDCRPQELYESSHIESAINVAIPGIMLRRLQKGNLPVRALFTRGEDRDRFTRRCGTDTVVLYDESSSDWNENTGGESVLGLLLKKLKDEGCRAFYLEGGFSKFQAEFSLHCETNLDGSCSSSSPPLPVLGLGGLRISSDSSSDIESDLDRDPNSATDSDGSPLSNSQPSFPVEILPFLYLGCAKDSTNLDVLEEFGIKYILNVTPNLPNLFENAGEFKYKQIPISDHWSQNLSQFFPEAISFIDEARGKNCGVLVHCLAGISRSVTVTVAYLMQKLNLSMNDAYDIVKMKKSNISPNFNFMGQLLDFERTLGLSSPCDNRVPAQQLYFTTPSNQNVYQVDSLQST
Test [5] concerns the target Voltage-gated potassium channel subunit beta-2 (Rattus norvegicus) (UniProt P62483). The test can be described thus: inhibitors of rat Kvbeta2 reductase activity – biochemical, NADPH fluorescence, primary screen (AID 622;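 active = fluorescence slope higher than the sample average by over 3 SD, cut at about -0.22 in these data, passing the limit was not always enough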;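 note: slope of raw intensity against log time taken from 70 to 1610 s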). Particulars: recombinant KvBeta, 4-cyanobenzaldehyde reduction, at 10 µM, stronger effect = higher value.
Test [6] shares this target. Briefly: enhancers of rat Kvbeta2 NADPH turnover – biochemical, NADPH fluorescence, primary screen (AID 623;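 active = NADPH fluorescence slope more negative than the mean of all samples by about 3 SD, 99.7% confidence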;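 note: fluorescence intensity change per second fitted from 20 to 320 s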). Particulars: Recombinant KvBeta, NADPH fluorescence decrease slope, 10 min; at 10 µM; stronger effect = lower value.
Test [7] deals with Muscarinic acetylcholine receptor M4 (Homo sapiens) (UniProt P08173). The test can be described thus: M4-linked GIRK flux change, two-sided – cell-based, HEK293 M4/GIRK, thallium flux, BTC-AM, M4 allosteric agonist project, primary screen (AID 625;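 active = fluorescence slope after compound addition differing from the mean of all tested samples at 99.7% confidence, mostly higher but some lower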;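 note: thallium influx through GIRK channels coupled to M4 in HEK293 cells with BTC-AM dye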). Particulars: at 10 µM, actives lie on both sides. The procedure, abridged:
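Material: M4/GIRK1/GIRK2 stable HEK293 cell line. Medium: pH 7.3 thallium assay buffer. Dosing: single compound concentration, 10 µM final. Schedule: 1 h dye loading, 2 min kinetic read. Measured by: kinetic fluorescence with BTC-AM dye. Read-out: post-addition slope, 15–24 s, of baseline-normalized fluorescence. Benchmarks: carbachol and DMSO controls.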

Test [8] in a line: inhibitors of larval lipid processing in zebrafish, primary screen, whole organism, PED6 fluorescence, gall bladder and intestine (AID 686).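 Note: larvae 5 to 7 days old with five fish per well; signal comes from phospholipase A2 cleavage of quenched PED6 carried via bile; overnight exposure to compound and PED6 before scoring.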 Particulars: Zebrafish larvae PED6 lipid processing, fluorescence scoring; screened at 20 µM (by protocol). A digest of the protocol: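 System: live zebrafish larvae aged 5-7 days, whole organism; measure: graded gall bladder and intestinal fluorescence inhibition per well; incubation: overnight exposure; reagent: ingested quenched lipid PED6 at 100 nM; signal: By-eye fluorescence microscopy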

Test [9] in a line: loss of swimming-algae plug formation – whole organism, Chlamydomonas reinhardtii, WT vs cilia-less mutant, absorbance, 96-well, primary screen (AID 463189;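 active = inhibition at or above 50% relative to wild type and mutant plate controls; inactive = inhibition below 50%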;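 note: 0% = wild type cc124 cells in DMSO and 100% = ciliumless bld1 mutant cells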). The note with it: Chlamydomonas reinhardtii gravitaxis, OD600 absorbance, 2 days; at 10 µM; stronger effect = higher value.
[10] abbreviates: measured here: cell density z-score.
Where [11] appears, read: measured here: nuclear c-Myc green intensity z-score.
Where [12] appears, read: measured here: nuclear pErk red intensity z-score, stronger effect = higher value.

Chain of Voltage-gated potassium channel subunit beta-2 (Rattus norvegicus) (P62483 whole entry, looked up): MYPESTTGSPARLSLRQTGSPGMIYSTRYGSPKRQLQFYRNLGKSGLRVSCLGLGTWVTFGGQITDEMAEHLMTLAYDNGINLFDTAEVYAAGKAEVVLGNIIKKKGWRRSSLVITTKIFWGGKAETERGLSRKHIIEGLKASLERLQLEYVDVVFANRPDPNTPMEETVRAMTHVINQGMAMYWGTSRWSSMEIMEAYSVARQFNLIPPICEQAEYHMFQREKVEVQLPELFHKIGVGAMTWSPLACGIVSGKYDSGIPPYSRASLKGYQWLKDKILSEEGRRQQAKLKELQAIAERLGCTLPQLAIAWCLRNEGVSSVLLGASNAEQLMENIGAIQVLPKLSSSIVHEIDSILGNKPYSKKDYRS
Chain of Muscarinic acetylcholine receptor M4 (Homo sapiens) (P08173 whole entry, looked up): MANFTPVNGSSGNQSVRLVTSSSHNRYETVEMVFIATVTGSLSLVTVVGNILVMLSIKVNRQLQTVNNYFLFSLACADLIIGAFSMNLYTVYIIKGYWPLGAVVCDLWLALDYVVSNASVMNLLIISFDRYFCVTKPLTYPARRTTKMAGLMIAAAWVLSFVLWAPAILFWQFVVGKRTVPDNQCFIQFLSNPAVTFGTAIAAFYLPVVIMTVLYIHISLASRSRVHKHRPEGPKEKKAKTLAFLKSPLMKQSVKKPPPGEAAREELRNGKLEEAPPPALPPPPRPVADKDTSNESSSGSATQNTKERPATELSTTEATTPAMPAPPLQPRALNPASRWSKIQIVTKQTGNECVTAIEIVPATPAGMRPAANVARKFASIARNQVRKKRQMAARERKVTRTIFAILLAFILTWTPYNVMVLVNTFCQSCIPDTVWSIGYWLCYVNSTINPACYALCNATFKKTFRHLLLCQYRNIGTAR

Regarding `CCc1cc(=O)oc2cc(C)c(CN3CCCC3)c(O)c12`, the cell count in test [1] came out at 666. Further, the inhibition in [1] was -6.3% (inactive); in [2] it was 27.1% (inactive); in test [4], -2.29% (inactive); in [9], 3.29% (inactive). For the same compound, in test [2], the nuclei count was 158%. Further, the z-score in test [3] (setting [10]) was -0.426; in [3] (setting [11]), -0.164; in test [3] (setting [12]) it was -0.144. Also, the fluorescence slope in test [5] is -0.444 (inactive); in [7], 0.00438 (inactive). Moreover, in test [6], the NADPH fluorescence slope is -0.000155 (inactive). Besides, the call in test [8] was inactive.
With `CS(=O)(=O)c1ccc2nc(NC(NC(=O)c3ccco3)(C(F)(F)F)C(F)(F)F)sc2c1`, the cell count in test [1] was 376. For the same compound, the inhibition in test [1] is -6.2% (inactive); in [2], 9.6% (inactive); in test [4], 3.42% (inactive); in test [9] it was 2.54% (inactive). In addition, the nuclei count in test [2] was 162%. Also, the figures for the z-score in [3] (setting [10]), in test [3] (setting [11]) and in [3] (setting [12]) were -0.876, 1.31 and 0.831, respectively. In addition, the figures for the fluorescence slope in [5] and in test [7] were -0.451 (inactive) and 0.00497 (inactive), respectively. Besides, the NADPH fluorescence slope in [6] is -8.9e-05 (inactive). Also, the outcome in test [8] was inactive.
On to `CCN(CC)CCN1C(=O)c2ccccc2NC1c1cc(OC)c(OC)c(OC)c1` (stereo unspecified), for which the cell count in test [1] was 672. For the same compound, the inhibition is -13.1% (inactive) in [1], 57.5% (inactive) in test [2], 3.49% (inactive) in test [4] and 16.2% (inactive) in test [9]. Besides, the nuclei count in [2] amounted to 132%. Further, the z-score in [3] (setting [10]) was 0.00511; in test [3] (setting [11]), -1.27; in [3] (setting [12]), 1.11. In addition, the fluorescence slope in test [5] is -0.0732 (inactive); in test [7] it was 0.00441 (inactive). Also, the NADPH fluorescence slope in [6] was -1.4e-05 (inactive). Also, the result in [8] was inactive.
On to `CCOC(=O)CSc1nc(N2CCOCC2)c2c(c1C#N)CC(C)(C)N(C)C2`, for which the cell count in [1] is 531. The inhibition in test [1] is -4.6% (inactive); in [2] it was -19.7% (inactive); in test [4], 1.42% (inactive); in test [9], 33.8% (inactive). In [2], the nuclei count stood at 102%. Also, the figures for the z-score in test [3] (setting [10]), in [3] (setting [11]) and in test [3] (setting [12]) were -0.379, 0.944 and -0.77, respectively. The fluorescence slope was -0.505 (inactive) in [5] and 0.00477 (inactive) in test [7]. In addition, the NADPH fluorescence slope in [6] is 4.1e-05 (inactive). In test [8], the compound was called inactive.
As to `CCCc1nnc(NC(=O)Nc2ccccc2OC)s1`, the cell count in test [1] turned out to be 618. Further, the inhibition in [1] is -9.4% (inactive); in test [2], 14.1% (inactive); in [4], 42.6% (inactive); in [9], -5.69% (inactive). For the same compound, in test [2], the nuclei count was determined as 100%. Also, the z-score in test [3] (setting [10]) was 1.95; in test [3] (setting [11]), 0.159; in test [3] (setting [12]) it was -0.528. Besides, the fluorescence slope in [5] is -0.515 (inactive); in [7], 0.0109 (inactive). Moreover, in test [6], the NADPH fluorescence slope was -4.1e-05 (inactive). Further, the compound was classed as inactive in [8].
`C(=N\n1cnnc1)/c1ccccn1`: the cell count in test [1] worked out at 607. Moreover, the inhibition in test [1] is 3.2% (inactive); in test [2], -109% (inactive); in test [4], 9.42% (inactive); in [9] it was 16.5% (inactive). The nuclei count in test [2] is 127%. Also, the z-score in test [3] (setting [10]) was 0.675; in test [3] (setting [11]), 3.12; in [3] (setting [12]), -0.143. Moreover, the fluorescence slope was -0.442 (inactive) in test [5] and 0.00562 (inactive) in test [7]. The NADPH fluorescence slope in test [6] is -0.000114 (inactive). Moreover, the compound was called inactive in test [8].
Turning to `COc1cccc(C(=O)N2CCN(Cc3ccccn3)CC2)c1OC`, in [1], the cell count was 503. The inhibition in test [1] was -5.7% (inactive); in test [2] it was -70.6% (inactive); in test [4], -12.3% (inactive); in test [9], 1.71% (inactive). Also, the nuclei count in [2] was determined as 158%. Further, the z-score in test [3] (setting [10]) is -2.51; in test [3] (setting [11]) it was 0.355; in test [3] (setting [12]), 0.989. Also, the fluorescence slope in test [5] is -0.466 (inactive); in [7] it was 0.00645 (inactive). The NADPH fluorescence slope in test [6] is -5.6e-05 (inactive). Moreover, in [8], the compound was called inactive.

Values taken from PubChem BioAssay.
